The source made the active and inactive calls. The calls are words filed in the database; no cut-off is given here.
Columns and labels:
MCF7 [1] = test: Induction of azide reporter generation in human MCF7 cells at 50 uM incubated for 72 hrs by Western blot analysis; format: functional, cell-based
Procedure, shortened: (§1)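 Cells seeded at 4 × 10⁴ per mL (MCF-7, RPMI/5% FBS) or 1 × 10⁴ per mL (L929, DMEM/10% FBS) and fed azido sugar at 37 °C for 72 h. RIPA lysates were cleared, protein-normalised and reacted with 0.5 μM phosphine-PEG3-biotin for 12 h at RT. 20 μg protein run on 8% SDS-PAGE, transferred to PVDF, blocked in BSA/TBST, probed overnight at 4 °C with streptavidin-HRP, ECL detection.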

MCF7 [2] = test: Anticancer activity against human MCF7 cells assessed as cell viability at 50 uM by MTT assay relative to control; format: functional; settings: read-out: Activity
L929 [3] = test: Induction of azide reporter generation in mouse L929 cells at 50 uM incubated for 72 hrs by confocal laser microscopy; format: functional, cell-based
Procedure, shortened: (§2)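 Cells seeded at 4 × 10⁴ per mL (MCF-7) or 1 × 10⁴ per mL (L929) in glass-bottom dishes and kept with azido sugar at 37 °C for 72 h. Washed cells were labelled with 20 μM DBCO-Cy5 for 1 h at 37 °C, formaldehyde-fixed and DAPI-mounted. Confocal imaging; mean fluorescence intensity quantified; mean ± SEM, n = 3.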

MCF7 [4] = test: Induction of azide reporter generation in human MCF7 cells at 50 uM incubated for 72 hrs by confocal laser microscopy; format: functional, cell-based; procedure, shortened: as §2
L929 [5] = test: Induction of azide reporter generation in mouse L929 cells at 50 uM incubated for 72 hrs by Western blot analysis; format: functional, cell-based; procedure, shortened: as §1
MCF7 [6] = test: Anticancer activity against Tetra-O-acetyl-azidomannosamine engineered human MCF7 cells incubated for 72 hrs by MTT assay; format: functional, cell-based; settings: MCF7, 72 h
Procedure, shortened: (§3)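 MCF-7 cells grown in RPMI 1640 with 5% FBS at 37 °C, 5% CO2. Cells were pre-labelled with 50 μM Ac4ManNAz for 72 h, then seeded at 4 × 10⁴ cells per mL. After 24 h they were exposed to prodrug at 0.001–10 μM for 72 h. MTT (0.5 mg mL⁻¹, 4 h) was added, formazan dissolved in DMSO, A570 read. Untreated cells served as control. Triplicates; IC50 from fitted curve; mean ± SEM.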

[7] = Cytotoxicity against Tetra-O-acetyl-azidomannosamine engineered mouse L929 cells incubated for 72 hrs by MTT assay; format: toxicity, cell-based; settings: L929 cells engineered with Tetra-O-acetyl-azidomannosamine
Procedure, shortened: as §3, with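 “L929 cells” for “MCF-7 cells”, “in DMEM” for “in RPMI 1640”, “with 10%” for “with 5%”, “at 1” for “at 4”, “× 10⁵” for “× 10⁴”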

[8] = Selectivity index, ratio of IC50 for mouse L929 cells to IC50 for human MCF7 cells; format: toxicity; settings: L929 cells and MCF7 cells, read-out: Ratio IC50
Procedure, shortened: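 MTT assay on MCF-7 (RPMI, 5% FBS) and L929 (DMEM, 10% FBS) at 37 °C, 5% CO2. Some cells were first given 50 μM azido-sugar for 72 h. Cells were seeded at 4 × 10⁴ or 1 × 10⁵ cells/mL for 24 h, then treated with 0.001–10 μM for 72 h. MTT 0.5 mg/mL, 4 h, DMSO, A570; untreated control; triplicate; IC50 from fitted curves; ratio L929/MCF-7.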

SMILES	Activity (MCF7 [1])	viability at 50 µM (MCF7 [2]) [%]	Activity (L929 [3])	Activity (MCF7 [4])	Activity (L929 [5])	IC50 (MCF7 [6]) [nM]	IC50 at 72 h [7] [µM]	selectivity ratio [8]
CC(=O)N[C@H]1[C@H]([C@H](O)[C@H](O)CN=[N+]=[N-])OC(O)(C(=O)O)C[C@@H]1O (single isomer, unassigned)	Active	100	inactive	Active	inactive	–	–	–
CC(=O)N[C@H]1[C@H]([C@H](OC(C)=O)[C@@H](CN=[N+]=[N-])OC(C)=O)O[C@@](OC(C)=O)(C(=O)O)C[C@@H]1OC(C)=O	Active	100	inactive	Active	inactive	–	–	–
COc1cccc2c1C(=O)c1c(O)c3c(c(O)c1C2=O)C[C@@](O)(C(=O)CO)C[C@@H]3OC1C[C@@H](NC(=O)c2ccccc2P(c2ccccc2)c2ccccc2)[C@@H](O)[C@@H](C)O1 (some centres undefined)	–	–	–	–	–	200	7.7	2
CC(=O)OC[C@H]1OC(OC(C)=O)[C@@H](NC(=O)CN=[N+]=[N-])[C@@H](OC(C)=O)[C@@H]1OC(C)=O (some centres undefined)	Active	100	Active	Active	Active	–	–	–
O=C(Nc1ccc(N(CCCl)CCCl)cc1)c1ccccc1P(c1ccccc1)c1ccccc1	–	–	–	–	–	–	–	2

Reference: ChEMBL document CHEMBL5335786, “Bioorthogonal activation of prodrugs, for the potential treatment of breast cancer, using the Staudinger reaction” (RSC Med Chem, 2023)
